# PubChem BioAssay AID1296 (Columbia University Molecular Screening Center, 2008)
# Hit rate of the full screen: of about 130,000 compounds, about 1,000 (0.77%) were called active. Inconclusive results (about 1%) are left out.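 How the source made its calls: active means activation at 2 µM above a set limit, confirmed on inspection of the cell images; inconclusive means above the set limit but not confirmed on image inspection; inactive means the rest.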 For the sample, actives were picked, then their nearest neighbours and some compounds at random.
# Test: insulin gene promoter stimulation in islet cells – imaging, TRM-6 cells (human fetal islet line), eGFP reporter, cell count, primary screen (AID 1296;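 on activation: share of cells whose green reporter signal exceeds an intensity cutoff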)
# Settings: at 2 µM; activation: stronger effect = higher value, plate-scaled: unstimulated 0, stimulated control 100; normalized cell count: measured here: cell count (toxicity)
# How it was run: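 test system = TRM-6 insulin promoter–eGFP reporter cells | benchmarks = stimulated versus unstimulated wells as plate controls | read-out basis = percent cells above green-intensity threshold, converted to percent activation versus plate controls | detection = fixed-cell fluorescence microscopy, eGFP plus Hoechst | incubation = tamoxifen pre-incubation 15 h overnight, then compound exposure 48 h at 37 °C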
Structure (SMILES),activation,normalized cell count [%]
Cc1cccc(N(C(=O)Cc2cccs2)C(C(=O)NCc2ccco2)c2ccncc2)c1 (centres undefined),107% (inactive),58.7
CC(CC(=O)O)C(=O)c1ccc(Cl)c([N+](=O)[O-])c1 (centres undefined),6.67% (inactive),136
COc1cccc(OC)c1C(=O)Nc1ccc(Cc2ccncc2)cc1,6.67% (inactive),107
Cc1nn(C)c(Oc2ccccc2)c1[N+](=O)[O-],7.04% (inactive),55.2
N#C/C(=C\c1ccc(N2CCOCC2)o1)C(=O)N1CCOCC1,7.41% (inactive),99.1
COc1ccc(C(=O)CSc2n[nH]c(N)n2)cc1,7.41% (inactive),116
CC(=O)c1cc(-c2ccccc2)n(CCC(=O)NC2CCCCCC2)c1C,5.71% (inactive),127
O=C(COc1ccccc1)N1CCc2ccccc2C1,3.45% (inactive),131
CCS(=O)(=O)c1ccc2oc(SCC(=O)N3c4ccccc4CC3C)nc2c1 (centres undefined),457% (active),101
CCOc1ccc(N2C(=O)Nc3ccccc3C2(O)C(=O)NCc2ccco2)cc1 (centres undefined),0% (inactive),74.7
Cc1cccc(C(=O)Nc2ccc(C(=O)/C=C/c3cccs3)cc2)c1,9.3% (inactive),81.7
C/C(=N\NC(=O)c1ccc(NS(=O)(=O)c2cccs2)cc1)c1ccc2ccccc2c1,157% (inactive),72.7
Cc1ccccc1NC(=O)C(C)c1ccc(-c2ccccc2)c(F)c1 (centres undefined),-2.7% (inactive),168
OC1CSc2nc3ccccc3n2C1 (centres undefined),0% (inactive),81.8
O=C(Nc1ccccc1C(=O)NCCCn1ccnc1)c1ccc(Cl)cc1Cl,289% (inactive),61.3
Cc1ccc(-n2c(Cc3cccs3)nnc2SCC(=O)OC(C)C)cc1,-7.69% (inactive),48
COc1ccc(OC)c(CNC(=O)c2cc(=O)[nH]c3ccc(S(=O)(=O)N4CCCC4)cc23)c1,0% (inactive),73.7
CC(O)c1nc2ccccc2n1Cc1ccc([N+](=O)[O-])cc1 (centres undefined),-2.94% (inactive),149
COc1ccc(N(C(=O)c2ccc(C)cc2)S(=O)(=O)c2cccs2)cc1,3.85% (inactive),171
COC(=O)c1ccc(Cc2ccccc2)o1,-92.9% (inactive),83.1
CCOC(=O)CNC(=O)CSc1ccc2nnc(-c3cccnc3)n2n1,0% (inactive),132
CCOC(=O)c1c(NC(=O)C2CC=CCC2C(=O)O)sc(C)c1CC (centres undefined),-5.88% (inactive),110

Structure (SMILES),activation,normalized cell count [%]
CCN1CCN(C(C(=O)NC2CCCC2)c2cc3c(cc2[N+](=O)[O-])OCO3)CC1 (centres undefined),6.67% (inactive),84.9
CCNC(=S)N(CCc1c(C)[nH]c2ccc(C)cc12)Cc1ccco1,340% (active),55.7
O=C(CCCN1C(=O)CCC1=O)Nc1ccc(Cl)c(C(F)(F)F)c1,444% (active),46.3
Cc1ccc(-c2noc(CSc3nnc(-c4ccccc4)n3C)n2)cc1,-8.33% (inactive),65.9
O=C(CN1CCOCC1)N1CCCc2c1c(=O)oc1ccc(OCc3ccccc3)cc21,21.5% (inactive),118
COc1cc(/C=N/NC(=O)c2cc(C)n(-c3ccc(F)cc3)c2C)cc(OC)c1O,129% (inactive),121
Cc1nn(-c2ccccc2)c(C)c1NC(=O)COc1ccc(Cl)cc1Cl,3.7% (inactive),120
O=C(Nc1ccncc1)c1c(F)cccc1F,-5.26% (inactive),90.9
O=C(Nc1ccccc1F)c1ccc(Cn2cc(Br)cn2)cc1,0% (inactive),118
N#C/C(=C/c1ccc(N2CCCCC2)o1)C(=O)NCCc1c[nH]c2ccccc12,257% (active),92.9
Cc1nc(NC(=O)C2CCCCC2)sc1C,0% (inactive),50
Cc1cc(NC(=O)COC(=O)COc2ccc(Cl)cc2C)c([N+](=O)[O-])cc1C,0% (inactive),143
O=C(CSCc1ccc([N+](=O)[O-])cc1)Nc1cccc(C(=O)Nc2ccccc2C(=O)O)c1,8.33% (inactive),107
O=C(CN(c1ccccc1)S(=O)(=O)c1ccc(Cl)cc1)Nc1ccccc1C(=O)N1CCCC1,93.5% (active),74.8
COc1ccc(N2CCN(C(=O)COc3ccc4c(C)cc(=O)oc4c3)CC2)cc1,-8.33% (inactive),132
COC(=O)c1ccc(COC(=O)c2c(C)nn(Cc3ccccc3Cl)c2Cl)o1,5.26% (inactive),164
COc1cc(NC(=O)CSc2nnc3ccc(-c4ccncc4)nn23)cc(OC)c1,-5.26% (inactive),108
COC(=O)c1[nH]c2ccccc2c1NC(=O)CN1CCCc2ccccc21,209% (active),75.4
CCC(=O)/C(=C(/O)c1ccccc1)c1nc2ccccc2[nH]1,0% (inactive),134
CN1CCN(C(=O)/C(=C\c2ccc3c(c2)OCO3)NC(=O)c2cccs2)CC1,-8.33% (inactive),121
O=C(CN1C(=O)NC2(CCCCC2)C1=O)NCCC1=CCCCC1,-3.7% (inactive),86.8
CCOC(=O)NN1C(=O)c2ccccc2NC1c1ccccc1O (centres undefined),2.78% (inactive),107

Structure (SMILES),activation,normalized cell count [%]
CCc1ccc(NC(=O)Nc2ccncc2)cc1,268% (active),67.1
Cc1cc(C)cc(NC(=O)CSc2ccccc2)c1,525% (active),53.5
c1ccc(CC2CCN(c3nc4ccccc4n4cnnc34)CC2)cc1,-7.14% (inactive),111
COC(=O)c1cc(OC)c(OC)cc1NC(=O)CSc1ccc(C)cc1,3.33% (inactive),108
Cc1ccc2cc3cc(C(=O)N4CCCCCC4)oc3nc2c1,183% (active),233
C=CCOc1c(Br)cc(/C=N\n2nnnc2N)cc1OC,0% (inactive),53.2
O=C(CSc1nnc(Cn2cnc3ccccc32)o1)c1ccccc1,0% (inactive),112
CCNc1nc(NC(C)C)nc(N2CC(=O)N(CC(=O)OCC)C2=N)n1,344% (active),69.4
CC1(C)C2CC=C(/C=N/NC(=O)c3ccc(Cl)cc3)C1C2 (centres undefined),-3.33% (inactive),104
N#Cc1ccc(Oc2cc(C(F)(F)F)nc(-c3ccccn3)n2)cc1,-9.09% (inactive),91.7
CCn1c(SCC(=O)Nc2nccs2)nnc1-c1ccco1,0% (inactive),131
COc1ccccc1-c1nc(SC)n[nH]1,-5.26% (inactive),131
CCCC(=O)C1CCN(Cc2ccccc2)CC1,0% (inactive),122
COc1ccc(C(=O)N/N=c2\oc3ccccc3cc2C(N)=O)cc1,0% (inactive),70.8
O=C(Nc1ccncc1)c1cc2ccccc2o1,342% (inactive),93.3
COc1cc(NS(=O)(=O)c2ccc(N=Cc3c(C)[nH]n(-c4ccccc4)c3=O)cc2)nc(OC)n1,3.7% (inactive),98.8
COc1ccc(-c2nc(-c3ccccc3)no2)c(OC)c1,0% (inactive),103
COc1ccc(CC(=O)NCc2nnc(SCC(=O)Nc3nccs3)n2C)cc1,330% (active),83.7
Cc1cc(C)cc(NC(=O)c2cccc(NC(=O)C3C4CC5OC(=O)C3C5C4)c2)c1 (centres undefined),76.7% (active),85.6
CC(C)(C)NCCCOc1ccc(Cl)cc1C(C)(C)C,108% (inactive),74
CN(C)c1ccc(/C=C2\NC(=S)N(Cc3ccccc3)C2=O)cc1,170% [may fluoresce] (active),95.4
CN1/C(=C\C=C2\N=C(c3ccc(F)cc3)OC2=O)C(C)(C)c2ccccc21,121% (active),53.1

Structure (SMILES),activation,normalized cell count [%]
CN(c1ccccc1)c1ccc(/C=c2\s/c(=C(/C#N)C(=O)C(C)(C)C)n(Cc3ccco3)c2=O)cc1,178% (active),74.1
COc1cc(NC(=S)NNC(=O)CC(C)C)c(OC)cc1Cl,9.38% (inactive),70.7
CCCCOc1ccc(C(=O)NN2CCN(C)CC2)cc1,0% (inactive),149
COC(=O)c1cc(C(=O)CSc2nc(C)cc(C)n2)ccc1O,-5.56% (inactive),111
O=C1C(Cl)=C(N2CCOCC2)C(=O)N1c1ccccc1,0% (inactive),129
COc1cc(NC(=O)Nc2ccc(C)cc2)cc([N+](=O)[O-])c1,-6.45% (inactive),133
CCS(=O)(=O)Nc1cc(C(=O)OC)ccc1C(=O)OC,-6.67% (inactive),104
Cc1ccnc(NC(=O)Cn2ccc([N+](=O)[O-])n2)c1,5.71% (inactive),124
N#CCC(=O)NC(=O)NCC1CC1,9.09% (inactive),118
O=S(=O)(c1cccs1)N1CCc2ccccc2C1,-90.9% (inactive),90.9
Cc1ccc(/C=C(\C#N)C(=O)Nc2cccc3ncccc23)o1,2.7% (inactive),106
Cc1nn(-c2ccccn2)c2c1C(c1ccncc1)C1=C(CC(C)(C)CC1=O)N2 (centres undefined),-6.9% (inactive),120
COc1ccc(OC(C)C(=O)Nc2cccnc2)cc1 (centres undefined),-8.57% (inactive),50
Cc1ccccc1OCC(=O)NCC(=O)OCC(=O)c1ccc2ccccc2c1,-2.78% (inactive),105
Cc1ccc(NC(=O)c2ccn(C(=O)Nc3ccccc3)n2)c(C)c1,0% (inactive),123
CC(C)C[C@@H](N)c1nnc(SCC(=O)c2ccc(Cl)cc2)o1,533% (active),62.6
CC(C)CNC(=S)Nc1ccc(F)cc1,-6.9% (inactive),136
CC1=NN(C(=O)Cc2ccc(C)cc2)C(O)(c2cccnc2)C1 (centres undefined),-5.41% (inactive),170
Cc1nc2ccccc2cc1C(=O)N/N=C/c1ccc([N+](=O)[O-])cc1,-75% (inactive),81
Cn1nc(-c2ccccc2)c(-c2nc(-c3ccc(Cl)cc3)no2)c1Cl,471% (active),71.1
O=C(CSc1nnc(-c2ccoc2)o1)N1CCOCC1,-9.09% (inactive),105
